High-throughput results from PubChem BioAssay.
PMI act hi M6P – activators of human phosphomannose isomerase at near-saturating mannose 6-phosphate; coupled PMI enzyme assay, resazurin fluorescence, 20 min; hits give high values; 1 = untreated enzyme, 0 = substrate-free blank; hit rate 0.34% among 190,000; AID 1216; P34949; activation factor at 20 µM;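 active = activation factor of 2 or more at 20 µM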
Target sequence (P34949 whole entry, looked up): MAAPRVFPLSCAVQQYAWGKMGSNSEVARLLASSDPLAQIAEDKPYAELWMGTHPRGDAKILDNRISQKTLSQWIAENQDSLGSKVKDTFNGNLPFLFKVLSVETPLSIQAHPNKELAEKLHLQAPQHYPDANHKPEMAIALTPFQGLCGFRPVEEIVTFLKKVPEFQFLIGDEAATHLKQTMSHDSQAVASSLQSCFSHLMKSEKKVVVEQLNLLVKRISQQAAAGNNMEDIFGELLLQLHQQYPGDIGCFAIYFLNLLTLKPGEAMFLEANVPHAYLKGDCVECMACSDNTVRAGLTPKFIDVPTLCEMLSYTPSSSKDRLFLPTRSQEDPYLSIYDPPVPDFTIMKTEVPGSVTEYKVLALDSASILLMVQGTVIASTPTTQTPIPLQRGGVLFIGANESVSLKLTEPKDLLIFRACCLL
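Test system: human phosphomannose isomerase with PGI, G6PDH, diaphorase coupling enzymes / Doses: 20 µM compound, 1% DMSO / Times: enzyme reaction with compound 20 min at room temperature / Measured by: Diaphorase-driven resazurin-to-resorufin fluorescence, excitation 544, emission 590 nm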
Diaphorase act – activates diaphorase or chemically reduces, flagging diaphorase assay artifacts; Diaphorase/resazurin coupled assay, resorufin fluorescence, 16 min; hits give high values; 1 = vehicle wells, 0 = NADH-free wells; activation factor at 20 µM; hit rate 0.005% among 190,000;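 active = diaphorase activity raised at least twofold by the compound at 20 µM; inactive = activation factor below 2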
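Material: bacterial diaphorase enzyme (C. kluyveri); amount: enzyme 0.07 U/mL final; reagent: NADH substrate 0.114 mM plus resazurin dye 0.1 mM, final; doses: single compound dose of 20 µM, 1% DMSO final; timing: 16 min enzyme reaction, ambient temperature; measured by: fluorescence of resorufin, 544 nm excitation, 590 nm emission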
WT yeast gro inh – growth inhibition of WT yeast, mitochondrial fusion screen | mitochondrial fusion phenotypic screen, WT strain | hit rate 2.1% among 190,000 | inhibition, % at 10 µM; in the data active = inhibition above about 58%; tested in S. cerevisiae
PMI activator – increases human mannose-6-phosphate isomerase activity | P34949 | purified human PMI, coupled resazurin fluorescence, 20 min; hits give high values; 1 = vehicle control, 0 substrate-free wells | AID 1214 | hit rate 0.005% among 190,000 | activation factor at 20 µM;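 active = activation factor of 2 or more at 20 µM, relative to plate controls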
L major viab – inhibitors of Leishmania major promastigote growth. Leishmania major promastigotes, resazurin fluorescence viability. inhibition, % at 10 µM. hit rate 9% among 200,000. AID 1063; in the data active = inhibition above about 50%;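 also: promastigotes grown with compound for 44 hours at 28 °C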
An asterisk follows results filed as active; x = no result shown. Hits are enriched below; roughly 10% of the tested compounds scored in any of these assays.

SMILES	PMI act hi M6P	Diaphorase act	WT yeast gro inh	PMI activator	L major viab
Cc1ccc([C@H]2C(C#N)=C(N)Oc3cc(C)oc(=O)c32)o1	1.1	1.1	9	1.2	100*
CN(C)CC(C)(C)CNS(=O)(=O)c1ccc(Cl)c(Cl)c1	1.1	0.9	17	1	80*
O=C(Oc1ccc(-c2nnco2)cc1)N(c1ccccc1)c1ccccc1	0.9	0.9	58*	0.9	6
Cc1nc2cc(NS(=O)(=O)c3c(C)c(C)cc(C)c3C)ccc2s1	1	0.9	69*	0.9	19
CCOc1ccc(CN(C)CC(=O)Nc2ccc([N+](=O)[O-])cc2Cl)cc1	1.1	1	14	1	-4
Cc1cccc(NC(NC(=O)Cc2ccccc2)C(Cl)(Cl)Cl)c1 (stereo not drawn)	1	0.9	-10	0.9	14
Cc1ccc(OCCN2C(=O)NC3(CCc4ccccc4C3)C2=O)cc1 (stereo not drawn)	1	0.9	16	1	-7
Cc1cccc(-n2nc(C)c3c(C(=O)O)cc(-c4cccs4)nc32)c1	1	0.5	2	1	-1
COC(=O)CNC(=O)CNC(=O)c1nn(-c2ccc(OC)c(Cl)c2)c(=O)c2ccccc12	0.9	0.8	76*	0.9	-6
OCCCCNCc1ccc(OCc2ccc(Cl)cc2Cl)cc1	1	1.2	32	0.9	101*
COc1ccc(C(=O)CN2CCN(S(=O)(=O)c3cccc([N+](=O)[O-])c3)CC2)cc1	1.2	0.9	-3	1.1	9
CCOC(=O)CSc1nc2ccccc2c(=O)n1C1CCCC1	0.9	0.9	-5	0.9	-4
CCc1ccc(NC(=O)Cn2c3[n+](c4c(F)c(F)ccc42)CCCCC3)cc1	0.9	1	3	1.1	6
Cc1ccccc1-n1c(C)nnc1SCC(=O)N1CCc2ccccc2C1	0.9	0.9	-34	0.9	50*
CCN(CC)C(=O)c1ccc2c3c(cccc13)C(=O)N(CCc1ccc(OC)c(OC)c1)C2=O	0.9	0.9	13	0.9	-2
Cc1ccc(C)c(N2CCN(C(c3ccncc3)c3nnnn3Cc3ccccc3)CC2)c1 (stereo not drawn)	2.2*	0.7	-22	1	26
CCCC(NC(=S)NCC1CCCO1)C12CC3CC(CC(C3)C1)C2 (stereo not drawn)	0.9	0.9	79*	1	33
CCCc1nc2ccccc2c(=O)n1-c1ccc(C(=O)OCC)cc1	x	x	17	x	-4
COc1ccc(CNCc2cccc(Oc3ccccc3)c2)cc1	1	0.9	43	1	87*
O=C(Nc1ccccc1C(=O)NCc1cccnc1)c1ccc(Cl)cc1Cl	0.8	0.9	13	0.8	1
N#Cc1c(N)nc2c(c1-c1ccc3c(c1)OCO3)CCc1ccccc1-2	0.8	0.8	62*	0.7	27
O=C(CSc1nnnn1-c1ccccc1)N1CCc2ccccc21	1.1	0.8	-2	0.9	0
Cc1ccc(C(=O)OCCN2CCN(c3ncc(C(F)(F)F)cc3Cl)CC2)cc1	0.9	0.8	67*	0.9	-8
OCCCc1nc2ccccc2n1CCOc1ccccc1	1.1	0.9	8	1	1
COc1cc(/C=C/C(=O)N2CCN(c3n[nH]c(=O)[nH]c3=O)CC2)cc(OC)c1OC	1.1	0.9	6	1.1	-11
SMILES	PMI act hi M6P	Diaphorase act	WT yeast gro inh	PMI activator	L major viab
COC(=O)c1ccc(NC(=O)CSC2=NC(=O)C(c3ccccc3)C(=O)N2)cc1 (stereo not drawn)	1.1	1	-24	1	53*
COC(=O)c1ccc(COC(=O)CCc2nc(-c3ccccc3)c(-c3ccccc3)o2)cc1	1	0.9	21	0.9	-2
CCCCC(CC)CNC(=O)c1ncn[nH]1 (stereo not drawn)	1	0.9	-13	1	-6
COCCN(C(=O)Cc1cccs1)C(C(=O)NCc1ccc(OC)cc1)c1ccc(C(C)C)cc1 (stereo not drawn)	0.8	0.8	61*	0.8	28
CSCc1cc(N2CCOCC2)nc(SCc2ccc(Cl)c(Cl)c2)n1	2*	0.7	62*	1.2	8
Cc1cc(C)n(CC(O)Cn2c3ccc(Br)cc3c3cc(Br)ccc32)c(=O)n1 (stereo not drawn)	1	0.8	91*	1	3
O=C1CC(=O)N2N=C(c3ccc([N+](=O)[O-])cc3)SC2=N1	1	0.8	-10	1	-4
O=C(c1cc(N2C(=O)C3C4CCC(C4)C3C2=O)ccc1Cl)N1CCN(c2ccc(F)cc2)CC1 (stereo not drawn)	1	1	3	0.9	75*
Cc1ccc(C(c2nnnn2Cc2cccs2)N2CCN(Cc3ccc4c(c3)OCO4)CC2)cc1 (stereo not drawn)	0.9	0.9	6	0.9	78*
Cc1ccc(S(=O)(=O)NNc2ccccc2)c(C)c1	2.7*	1	-2	1.7	16
Cc1ccc(NC(=S)NCC23C=CC(O2)C2C(=O)N(c4ccc(C)cc4)C(=O)C23)cc1 (stereo not drawn)	1.3	0.8	15	1.2	92*
c1ccc(COc2ccc(OCCCNC3CCCC3)cc2)cc1	1	0.9	x	1	100*
O=C(NC(=S)NCCC1=CCCCC1)c1ccccc1Br	1	0.9	64*	0.9	-2
NC(=O)CCN1CCN(CCOC2Cc3cc(Cl)ccc3Sc3ccccc32)CC1 (stereo not drawn)	0.9	0.9	39	1	91*
CCOc1ccc(NC(=O)[C@@H](NC(=O)c2ccccc2Br)C(C)C)cc1	1	0.9	16	0.9	98*
O=C(Nc1ccc(F)c(Cl)c1)N1CCCC1	0.9	0.8	20	0.9	99*
Cc1ccc2nc(-c3ccc(NS(C)(=O)=O)cc3)cc(-c3ccccc3)c2c1	0.9	0.8	3	0.8	7
COC(=O)c1ccc(C(=O)OC)c(NC(=O)N2c3ccccc3Sc3ccccc32)c1	0.9	0.8	0	0.9	2
CC1CN(C(=O)/C=C/c2ccccc2[N+](=O)[O-])CC(C)O1 (stereo not drawn)	0.9	0.9	-9	1	-3
CCn1cc(C(=O)OCC(=O)c2cc(C)n(-c3cccc(C(F)(F)F)c3)c2C)c(=O)c2ccc(C)nc21	1.1	0.8	68*	1.1	-8
O=CNCCCc1nc2ccccc2n1Cc1cccc2ccccc12	1	1	-11	1.1	93*
N#Cc1c(NC(=O)COC(=O)c2ccc(F)cc2)sc2c1CCC2	1	1	-23	1	-16
Cc1ccc(OCc2n[nH]c(=S)n2Cc2ccccc2)cc1	0.9	0.9	9	0.9	-6
COc1ccc(C2(O)CC3CCC(C2)N3c2cc(C)nc(-c3ccccc3)n2)cc1 (stereo not drawn)	1	0.8	31	0.8	63*
CCOC(=O)Cn1cc(/C=N/N2C(=O)C3C4C=CC(C4)C3C2=O)c2ccccc21 (stereo not drawn)	1	1.1	-13	1.1	1
CCC(C)NC(=O)c1cc2cc3ccc(OC)cc3nc2s1 (stereo not drawn)	1.1	1.1	2	1.1	11
Oc1ccc(N=Nc2cccc(C(F)(F)F)c2)cc1C=Nc1ccc(N2CCOCC2)cc1	0.7	0.9	29	0.8	91*
COc1ccc(NC(=O)CN(C)C2CCCCC2)c([N+](=O)[O-])c1	1	0.9	27	0.9	4
